Active and inactive are the calls of the source. The calls are words filed in the database; no cut-off is given here.
How the values were obtained:
[1] = target: T1, Phosphotyrosine-protein phosphatase PTPB (Mycobacterium tuberculosis) (UniProt P96830); experiment: Inhibition of Mycobacterium tuberculosis N-terminal His6-tagged PTPB at 20 uM using pNPP as substrate
T1 sequence (whole entry): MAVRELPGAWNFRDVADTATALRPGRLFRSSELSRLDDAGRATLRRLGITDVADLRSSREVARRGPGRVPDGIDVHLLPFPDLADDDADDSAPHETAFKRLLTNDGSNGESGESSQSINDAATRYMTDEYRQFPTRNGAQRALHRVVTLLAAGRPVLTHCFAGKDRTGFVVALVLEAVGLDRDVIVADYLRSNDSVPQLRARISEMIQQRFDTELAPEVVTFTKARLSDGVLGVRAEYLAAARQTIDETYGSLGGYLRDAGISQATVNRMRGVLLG

[2] = target: T2, Phosphotyrosine-protein phosphatase PTPB (Mycobacterium tuberculosis, UniProt P96830); experiment: Inhibition of Mycobacterium tuberculosis N-terminal His6-tagged PTPB preincubated with compound for 30 mins before pNPP substrate addition by microplate spectrophotometer analysis
T2 sequence (P96830 whole entry): T1 sequence (whole entry)

[3] = target: T2, Phosphotyrosine-protein phosphatase PTPB; experiment: Inhibition of Mycobacterium tuberculosis N-terminal His6-tagged PTPB
[4] = target: T1, Phosphotyrosine-protein phosphatase PTPB (Mycobacterium tuberculosis); experiment: Inhibition of Mycobacterium tuberculosis PTPB expressed in mouse RAW 264.7 cells assessed as restoration of IFN gamma-induced ERK1/ERK2 phosphorylation at 15 uM after 30 mins by Western blotting; assay type: cell-based
Outline: (§1)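 RAW 264.7 macrophages (DMEM, 10% FBS, 37°C, 5% CO₂) stably expressing HA-tagged mPTPB (electroporation, G418 0.5 mg/ml selection 2 weeks). Cells at 80% confluency lysed in Triton X-100 buffer with phosphatase/protease inhibitors; pERK1/2 detected by western blot.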

[5] = target: T1, Phosphotyrosine-protein phosphatase PTPB (Mycobacterium tuberculosis); experiment: Inhibition of Mycobacterium tuberculosis PTPB expressed in mouse RAW 264.7 cells assessed as restoration of IFN gamma-induced ERK1/ERK2 phosphorylation after 30 mins by Western blotting; assay type: cell-based; outline: as §1
[6] = target: T2, Phosphotyrosine-protein phosphatase PTPB; experiment: Inhibition of Mycobacterium tuberculosis PTPB expressed in Escherichia coli after 5 mins by microplate spectrophotometer analysis
[7] = target: T2, Phosphotyrosine-protein phosphatase PTPB; experiment: Competitive inhibition of Mycobacterium tuberculosis N-terminal His6-tagged PTPB assessed as production of p-nitrophenol from pNPP substrate by Lineweaver-Burk plot analysis
[8] = target: T1, Phosphotyrosine-protein phosphatase PTPB (Mycobacterium tuberculosis); experiment: Inhibition of Mycobacterium tuberculosis PTPB expressed in mouse RAW 264.7 cells assessed as restoration of IFN gamma-induced ERK1/ERK2 phosphorylation at 10 uM after 30 mins by Western blotting; assay type: cell-based; outline: as §1
[9] = target: T2, Phosphotyrosine-protein phosphatase PTPB; experiment: Non-competitive inhibition of Mycobacterium tuberculosis N-terminal His6-tagged PTPB assessed as production of p-nitrophenol from pNPP substrate by Lineweaver-Burk plot analysis
[10] = target: T1, Phosphotyrosine-protein phosphatase PTPB (Mycobacterium tuberculosis); conditions: RAW, 5 to 10 uM
[11] = tested on: Mycobacterium tuberculosis; experiment: Antimycobacterial activity against Mycobacterium tuberculosis H37Rv after 7 days by microplate alamar blue assay; assay type: functional; conditions: 168 h
Outline: (§2)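 MABA read-out after 7 day incubation in Middlebrook 7H12 medium against replicating M. tuberculosis cultures.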

[12] = tested on: Mycobacterium tuberculosis; experiment: Potentiation of IFN-gamma-induced antimycobacterial activity against Mycobacterium tuberculosis Erdman ATCC 35801 infected in mouse J774A.1 cells assessed as decrease in bacterial load at 10 uM after 7 days; assay type: functional, organism-based
Outline: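 J774A.1 macrophages on cover slips infected 1 h at 37°C with M. tuberculosis Erdman (1-3 x10⁵ CFU/ml), rinsed, 16 h at 37°C/5% CO₂, then compound 10 µM with amikacin and IFN-γ 50 U/mL; triplicates. After 7 days cells lysed with 0.25% SDS, dilutions plated on 7H11 agar, colonies counted after 2-3 weeks.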

[13] = tested on: Mycobacterium tuberculosis; experiment: Antimycobacterial activity against Mycobacterium tuberculosis Erdman ATCC 35801 after 7 days by microplate alamar blue assay; assay type: functional; conditions: Erdman ATCC 35801, 168 h; outline: as §2
J774.A1 = experiment: Cytotoxicity at mouse J774A1 cells up to 100 uM after 72 hrs by MTS assay; assay type: cell-based; conditions: j774.a1, 72 h
Outline: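 J774A.1 cells exposed 72 h; viability from MTS conversion to formazan.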

SMILES | inhibition [1] | IC50 [2] [µM] | IC50 [3] [µM] | other results
CC(NC(=O)C(=O)N1CCCCC1)C(c1cccs1)N1CCN(c2ccccc2)CC1 (configuration not stated) | inactive |  |  | 
CC(NC(=O)C(=O)N1CCCCC1)C(c1cccs1)N1CCN(C)CC1 (configuration not stated) | inactive |  |  | 
Cc1cccc(NS(=O)(=O)c2ccc3c4c(cccc24)C(=O)N3)c1C | inactive |  |  | 
O=C1Nc2ccc(S(=O)(=O)N(CCO)CCO)c3cccc1c23 | inactive |  |  | 
O=C1Nc2ccc(S(=O)(=O)Nc3cc(Cl)c(O)c4ccccc34)c3cccc1c23 |  | 12.8 | 15.5 | 
CC(NC(=O)C(=O)NCCc1c[nH]c2ccccc12)C(c1cccs1)N1CCN(c2ccc(F)cc2)CC1 (configuration not stated) |  | 17.5 | 12.1 | 
CCN1CCN(C(c2cccs2)C(C)NC(=O)C(=O)N2CCOCC2)CC1 (configuration not stated) | inactive |  |  | 
CC(NS(=O)(=O)c1ccc2c3c(cccc13)C(=O)N2)C1C2CC3CC(C2)CC1C3 (configuration not stated) | inactive |  |  | 
CCCCCCCOC(=O)c1c(C)oc2ccc(NS(=O)(=O)c3ccc4c5c(cccc35)C(=O)N4)cc12 |  | 22.8 | 19.5 | 
COc1ccc(N2CCN(C(c3cccs3)C(C)NC(=O)C(=O)N3CCCCC3)CC2)cc1 (configuration not stated) | inactive |  |  | inhibition [4]: inactive
CCCCCOC(=O)c1c(C)oc2ccc(NS(=O)(=O)c3ccc4c5c(cccc35)C(=O)N4)cc12 |  | 20.8 | 21.1 | 
CNS(=O)(=O)c1ccc2c3c(cccc13)C(=O)N2 | inactive |  |  | 
O=C1Nc2ccc(S(=O)(=O)NCc3ccccc3)c3cccc1c23 | inactive |  |  | 
CCN1CCN(C(c2cccs2)C(C)NC(=O)C(=O)NCCc2c[nH]c3ccccc23)CC1 (configuration not stated) | inactive |  |  | 
O=C1Nc2ccc(S(=O)(=O)N3CCOCC3)c3cccc1c23 | inactive |  |  | 
CC(NC(=O)C(=O)NCc1ccc2c(c1)OCO2)C(c1cccs1)N1CCN(c2ccccc2)CC1 (configuration not stated) |  | 25.1 | 30.4 | 
COc1ccccc1CNC(=O)C(=O)NC(C)C(c1cccs1)N1CCN(c2ccc(F)cc2)CC1 (configuration not stated) |  | 15.8 | 11.4 | 
O=C1Nc2ccc(S(=O)(=O)NCCO)c3cccc1c23 | inactive |  |  | 
CC(NC(=O)C(=O)NCc1ccco1)C(c1cccs1)N1CCN(C)CC1 (configuration not stated) | inactive |  |  | 
Cc1ccccc1NS(=O)(=O)c1ccc2c3c(cccc13)C(=O)N2 | inactive |  |  | 
CC(NC(=O)C(=O)NCc1cccnc1)C(c1cccs1)N1CCN(c2ccc(F)cc2)CC1 (configuration not stated) |  | 14 | 9.1 | inhibition [5]: Dose-dependent effect; IC50 [6]: 11.5 µM; Ki [7]: 4 µM
NS(=O)(=O)c1ccc2c3c(cccc13)C(=O)N2 | inactive |  |  | inhibition [8]: inactive
CC(NC(=O)C(=O)N1CCCCC1)C(c1cccs1)N1CCN(c2ccc(F)cc2)CC1 (configuration not stated) | inactive |  |  | 
O=C1Nc2ccc(S(=O)(=O)Nc3ccc4oc5c(c4c3)CCCC5)c3cccc1c23 |  | 10.8 | 10.3 | 
COc1ccc(N2CCN(C(c3cccs3)C(C)NC(=O)C(=O)N3CCCC3)CC2)cc1 (configuration not stated) | inactive |  |  | 
CCCCc1ccc(NS(=O)(=O)c2ccc3c4c(cccc24)C(=O)N3)cc1 |  | 1.4 | 1.2 | Ki [9]: 1.1 µM; inhibition [10]: Active; MIC [11]: > 100 µM; IC50 [6]: 1.3 µM; Activity [12]: Active; MIC [13]: > 100 µM; Activity (J774.A1): Non-toxic
COc1ccc(N2CCN(C(c3cccs3)C(C)NC(=O)C(=O)NCc3ccco3)CC2)cc1 (configuration not stated) |  | 6.3 | 4.8 | inhibition [5]: Dose-dependent effect; MIC [11]: > 100 µM; IC50 [6]: 5.6 µM; Activity [12]: Active; MIC [13]: > 100 µM; Ki [7]: 3.2 µM; Activity (J774.A1): Non-toxic
Cc1oc2ccc(NS(=O)(=O)c3ccc4c5c(cccc35)C(=O)N4)cc2c1C(=O)OC(C)C | inactive |  |  | 

— ChEMBL document CHEMBL1773067
